Measured values as given in ChEMBL document CHEMBL1143250, “Synthesis and bioevaluation of 22-hydroxyacuminatine analogs” (Bioorg Med Chem Lett, 2008).
Converted amounts (≈) assume the structure as drawn. The source made the active and inactive calls. The rule behind the calls is not given here.

Legend:
PaCa = test: Antiproliferative activity against human MIA PaCa cells at 2 uM after 96 hrs; assay type: functional, cell-based
Summary of the method: (§1)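 Cytostatic growth-inhibition assay: cells were exposed to compound for 96 h. The IC50 is the concentration giving 50% inhibition of cell growth. Compounds were dissolved in DMSO, and the top concentration was capped by the final DMSO level in the mixture. Compounds showing no inhibition up to the highest concentration tested were scored not active.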

DU-145 [1] = test: Antiproliferative activity against human DU145 cells at 2 uM after 96 hrs; assay type: functional, cell-based; summary of the method: as §1
HT-29 [2] = test: Antiproliferative activity against human HT29 cells at 2 uM after 96 hrs; assay type: functional, cell-based; summary of the method: as §1
KB = test: Cytotoxicity against human KB cells; assay type: functional; details: read-out: ED50 (the source's name)
[3] = Antiproliferative activity against human MIA PaCa cells after 96 hrs; assay type: functional, cell-based; summary of the method: as §1
P388 = test: Cytotoxicity against mouse P388 cells; assay type: functional; details: read-out: ED50 (the source's name)
HT-29 [4] = test: Antiproliferative activity against human HT29 cells after 96 hrs; assay type: functional, cell-based; details: HT-29, 96 h; summary of the method: as §1
DU-145 [5] = test: Antiproliferative activity against human DU145 cells after 96 hrs; assay type: functional, cell-based; details: DU-145, 96 h; summary of the method: as §1

| SMILES | Activity (PaCa) | Activity (DU-145 [1]) | Activity (HT-29 [2]) | EC50 (KB) [µg/mL] | IC50 [3] [nM] | EC50 (P388) [µg/mL] | IC50 (HT-29 [4]) [nM] | IC50 (DU-145 [5]) [nM] |
| --- | --- | --- | --- | --- | --- | --- | --- | --- |
| CCc1c2c(nc3ccc(OC)cc13)-c1cc3c(C(=O)OC)cccc3c(=O)n1C2 | inactive | inactive | inactive |  |  |  |  |  |
| O=c1c2cccc(CO)c2cc2n1Cc1cc3ccccc3nc1-2 |  | inactive | inactive | 0.61 (≈ 1.94 µM) | 1010 | 1.32 (≈ 4.2 µM) |  |  |
| CCc1c2c(nc3ccc(Cl)cc13)-c1cc3c(C(=O)OC)cccc3c(=O)n1C2 |  | inactive | inactive |  | 1500 |  |  |  |
| CCc1c2c(nc3ccc(O)cc13)-c1cc3c(c(=O)n1C2)COC(=O)[C@]3(O)CC [7-ETHYL-10-HYDROXYCAMPTOTHECIN] |  |  |  |  | 6 |  | 12 | 4 |
| CCc1c2c(nc3ccc(Cl)cc13)-c1cc3c(CO)cccc3c(=O)n1C2 |  |  | inactive |  | 810 |  |  | 1690 |
| CCc1c2c(nc3cc4c(cc13)OCCO4)-c1cc3c(C(=O)OC)cccc3c(=O)n1C2 |  | inactive | inactive |  | 1400 |  |  |  |
| CCc1c2c(nc3ccc(C)cc13)-c1cc3c(C(=O)OC)cccc3c(=O)n1C2 |  | inactive | inactive |  | 1810 |  |  |  |
| CCc1c2c(nc3ccc(C)cc13)-c1cc3c(CO)cccc3c(=O)n1C2 |  | inactive | inactive |  | 1140 |  |  |  |
| COC(=O)c1cccc2c(=O)n3c(cc12)-c1nc2ccc(C)cc2c(CCl)c1C3 |  | inactive | inactive |  | 1350 |  |  |  |
| COC(=O)c1cccc2c(=O)n3c(cc12)-c1nc2ccccc2cc1C3 |  | inactive | inactive |  | 1010 |  |  |  |
| O=c1c2cccc(CO)c2cc2n1Cc1cc3cc(Cl)ccc3nc1-2 |  | inactive | inactive |  | 1700 |  |  |  |
| COC(=O)c1cccc2c(=O)n3c(cc12)-c1nc2ccc(OC)cc2c(C)c1C3 |  | inactive | inactive |  | 1990 |  |  |  |
| CCc1c2c(nc3ccc(OC)cc13)-c1cc3c(CO)cccc3c(=O)n1C2 |  |  | inactive |  | 810 |  |  | 1810 |
